# How the values were obtained:
# Format in all cases: functional
# Escherichia coli [1] = experiment: Antibacterial activity against Escherichia coli 10-1 after 18 hrs by two fold serial dilution method; settings: 10-1, 18 h
# Outline: (§1)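 Agar two-fold serial dilution in melted Mueller-Hinton agar, final concentrations 128 down to 0.008 μg/mL. Plates inoculated with 10⁴ cfu and incubated at 35 °C for 18 h. MIC taken as the lowest concentration giving no visible growth on the plate.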
# Escherichia coli [2] = experiment: Antibacterial activity against Escherichia coli 10-2 after 18 hrs by two fold serial dilution method; settings: 10-2, 18 h; outline: as §1
# Escherichia coli [3] = experiment: Antibacterial activity against Escherichia coli 10-3 after 18 hrs by two fold serial dilution method; settings: 10-3, 18 h; outline: as §1
# Klebsiella pneumoniae [4] = experiment: Antibacterial activity against Klebsiella pneumoniae 09-2 after 18 hrs by two fold serial dilution method; settings: 09-2, 18 h; outline: as §1
# Klebsiella pneumoniae [5] = experiment: Antibacterial activity against Klebsiella pneumoniae 10-1 after 18 hrs by two fold serial dilution method; settings: 10-1, 18 h; outline: as §1
# Klebsiella pneumoniae [6] = experiment: Antibacterial activity against Klebsiella pneumoniae 10-3 after 18 hrs by two fold serial dilution method; settings: 10-3, 18 h; outline: as §1
# Pseudomonas aeruginosa [7] = experiment: Antibacterial activity against Pseudomonas aeruginosa ATCC 27853 after 18 hrs by two fold serial dilution method; settings: ATCC 27853, 18 h; outline: as §1
# Pseudomonas aeruginosa [8] = experiment: Antibacterial activity against Pseudomonas aeruginosa 10-1 after 18 hrs by two fold serial dilution method; settings: 10-1, 18 h; outline: as §1
# Pseudomonas aeruginosa [9] = experiment: Antibacterial activity against Pseudomonas aeruginosa 10-2 after 18 hrs by two fold serial dilution method; settings: 10-2, 18 h; outline: as §1
# Pseudomonas aeruginosa [10] = experiment: Antibacterial activity against Pseudomonas aeruginosa 10-3 after 18 hrs by two fold serial dilution method; settings: 10-3, 18 h; outline: as §1
# Enterococcus faecium [11] = experiment: Antibacterial activity against Enterococcus faecium 09-1 after 18 hrs by two fold serial dilution method; settings: 09-1, 18 h; outline: as §1
# Staphylococcus aureus [12] = experiment: Antibacterial activity against Staphylococcus aureus ATCC 25923 after 18 hrs by two fold serial dilution method; settings: ATCC 25923, 18 h; outline: as §1
# Staphylococcus aureus [13] = experiment: Antibacterial activity against methicillin-resistant Staphylococcus aureus 10-1 after 18 hrs by two fold serial dilution method; settings: 10-1, 18 h
# Outline: (§2)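 Agar two-fold serial dilution in melted Mueller-Hinton agar, 128 to 0.008 μg/mL. Plates inoculated with 10⁴ cfu, incubated 35 °C for 18 h. MIC taken as lowest concentration giving no visible growth on the plate.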
# Staphylococcus aureus [14] = experiment: Antibacterial activity against methicillin-resistant Staphylococcus aureus 10-2 after 18 hrs by two fold serial dilution method; settings: 10-2, 18 h; outline: as §2
# Staphylococcus aureus [15] = experiment: Antibacterial activity against methicillin-resistant Staphylococcus aureus 10-3 after 18 hrs by two fold serial dilution method; settings: 10-3, 18 h; outline: as §2
# Staphylococcus aureus [16] = experiment: Antibacterial activity against methicillin-resistant Staphylococcus aureus 10-4 after 18 hrs by two fold serial dilution method; settings: 10-4, 18 h; outline: as §2
# Staphylococcus aureus [17] = experiment: Antibacterial activity against methicillin-sensitive Staphylococcus aureus 10-1 after 18 hrs by two fold serial dilution method; settings: 10-1, 18 h; outline: as §1
# Staphylococcus aureus [18] = experiment: Antibacterial activity against methicillin-sensitive Staphylococcus aureus 10-2 after 18 hrs by two fold serial dilution method; settings: 10-2, 18 h; outline: as §1
# Staphylococcus aureus [19] = experiment: Antibacterial activity against methicillin-sensitive Staphylococcus aureus 10-3 after 18 hrs by two fold serial dilution method; settings: 10-3, 18 h; outline: as §1
# Staphylococcus aureus [20] = experiment: Antibacterial activity against methicillin-sensitive Staphylococcus aureus 10-4 after 18 hrs by two fold serial dilution method; settings: 10-4, 18 h; outline: as §1
# Staphylococcus aureus [21] = experiment: Antibacterial activity against methicillin-sensitive Staphylococcus aureus 10-5 after 18 hrs by two fold serial dilution method; settings: 10-5, 18 h; outline: as §1
# Staphylococcus aureus [22] = experiment: Antibacterial activity against methicillin-sensitive Staphylococcus aureus 10-6 after 18 hrs by two fold serial dilution method; settings: 10-6, 18 h; outline: as §1
# [23] = test system: Staphylococcus epidermidis; experiment: Antibacterial activity against methicillin-resistant Staphylococcus epidermidis 10-1 after 18 hrs by two fold serial dilution method; settings: 10-1, 18 h; outline: as §2
# [24] = test system: Staphylococcus epidermidis; experiment: Antibacterial activity against methicillin-resistant Staphylococcus epidermidis 10-2 after 18 hrs by two fold serial dilution method; settings: 10-2, 18 h; outline: as §2
# [25] = test system: Staphylococcus epidermidis; experiment: Antibacterial activity against methicillin-sensitive Staphylococcus epidermidis 10-1 after 18 hrs by two fold serial dilution method; settings: 10-1, 18 h; outline: as §1
# [26] = test system: Staphylococcus epidermidis; experiment: Antibacterial activity against methicillin-sensitive Staphylococcus epidermidis 10-2 after 18 hrs by two fold serial dilution method; settings: 10-2, 18 h; outline: as §1
# Streptococcus pneumoniae = experiment: Antibacterial activity against Streptococcus pneumoniae 10-1 after 18 hrs by two fold serial dilution method; settings: 10-1, 18 h; outline: as §1
# Enterococcus faecium [27] = experiment: Antibacterial activity against Enterococcus faecium 09-2 after 18 hrs by two fold serial dilution method; settings: 09-2, 18 h; outline: as §1
# Enterococcus faecium [28] = experiment: Antibacterial activity against Enterococcus faecium 09-3 after 18 hrs by two fold serial dilution method; settings: 09-3, 18 h; outline: as §1
# Enterococcus faecium [29] = experiment: Antibacterial activity against Enterococcus faecium 09-4 after 18 hrs by two fold serial dilution method; settings: 09-4, 18 h; outline: as §1
# Enterococcus faecium [30] = experiment: Antibacterial activity against Enterococcus faecium 09-5 after 18 hrs by two fold serial dilution method; settings: 09-5, 18 h; outline: as §1
# Enterococcus faecium [31] = experiment: Antibacterial activity against Enterococcus faecium 09-6 after 18 hrs by two fold serial dilution method; settings: 09-6, 18 h; outline: as §1
# Enterococcus faecalis [32] = experiment: Antibacterial activity against Enterococcus faecalis 09-1 after 18 hrs by two fold serial dilution method; settings: 09-1, 18 h; outline: as §1
# Enterococcus faecalis [33] = experiment: Antibacterial activity against Enterococcus faecalis 09-2 after 18 hrs by two fold serial dilution method; settings: 09-2, 18 h; outline: as §1
# Escherichia coli [34] = experiment: Antibacterial activity against Escherichia coli ATCC 25922 after 18 hrs by two fold serial dilution method; settings: ATCC 25922, 18 h; outline: as §1
# Escherichia coli [35] = experiment: Antibacterial activity against Escherichia coli 09-1 after 18 hrs by two fold serial dilution method; settings: 09-1, 18 h; outline: as §1
# Escherichia coli [36] = experiment: Antibacterial activity against Escherichia coli 09-2 after 18 hrs by two fold serial dilution method; settings: 09-2, 18 h; outline: as §1
# Escherichia coli [37] = experiment: Antibacterial activity against Escherichia coli 09-3 after 18 hrs by two fold serial dilution method; settings: 09-3, 18 h; outline: as §1
smiles,measurement,setting,value
NCC1CN(c2nc3c(cc2F)c(=O)c(C(=O)O)cn3-c2ccc(F)cc2F)C/C1=N\OC(F)F (racemic),MIC,Escherichia coli [1],> 128 µg/mL
same,MIC,Escherichia coli [2],4 µg/mL
same,MIC,Escherichia coli [3],8 µg/mL
same,MIC,Klebsiella pneumoniae [4],64 µg/mL
same,MIC,Klebsiella pneumoniae [5],0.25 µg/mL
same,MIC,Klebsiella pneumoniae [6],2 µg/mL
same,MIC,Pseudomonas aeruginosa [7],4 µg/mL
same,MIC,Pseudomonas aeruginosa [8],1 µg/mL
same,MIC,Pseudomonas aeruginosa [9],128 µg/mL
same,MIC,Pseudomonas aeruginosa [10],8 µg/mL
same,MIC,Enterococcus faecium [11],32 µg/mL
same,MIC,Staphylococcus aureus [12],0.008 µg/mL
same,MIC,Staphylococcus aureus [13],16 µg/mL
same,MIC,Staphylococcus aureus [14],4 µg/mL
same,MIC,Staphylococcus aureus [15],16 µg/mL
same,MIC,Staphylococcus aureus [16],16 µg/mL
same,MIC,Staphylococcus aureus [17],0.03 µg/mL
same,MIC,Staphylococcus aureus [18],1 µg/mL
same,MIC,Staphylococcus aureus [19],0.015 µg/mL
same,MIC,Staphylococcus aureus [20],0.008 µg/mL
same,MIC,Staphylococcus aureus [21],0.015 µg/mL
same,MIC,Staphylococcus aureus [22],0.015 µg/mL
same,MIC,[23],2 µg/mL
same,MIC,[24],1 µg/mL
same,MIC,[25],32 µg/mL
same,MIC,[26],64 µg/mL
same,MIC,Streptococcus pneumoniae,0.06 µg/mL
same,MIC,Enterococcus faecium [27],32 µg/mL
same,MIC,Enterococcus faecium [28],16 µg/mL
same,MIC,Enterococcus faecium [29],0.125 µg/mL
same,MIC,Enterococcus faecium [30],32 µg/mL
same,MIC,Enterococcus faecium [31],0.125 µg/mL
same,MIC,Enterococcus faecalis [32],8 µg/mL
same,MIC,Enterococcus faecalis [33],16 µg/mL
same,MIC,Escherichia coli [34],0.008 µg/mL
same,MIC,Escherichia coli [35],32 µg/mL
same,MIC,Escherichia coli [36],> 128 µg/mL
same,MIC,Escherichia coli [37],64 µg/mL

# Source: ChEMBL document CHEMBL1926550, “Synthesis and antibacterial activity of naphthyridone derivatives containing mono/difluoro-methyloxime pyrrolidine scaffolds” (2012)
